For test [1], the system named is RAW264.7. As to the kind of experiment: Antiinflammatory activity against mouse RAW264.7 cells assessed as inhibition of LPS-induced NO production […] assessed after 24 hrs by Griess reagent assay. It is filed as functional, cell-based. A digest of the protocol: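 RAW264.7 cells were seeded at 1 × 10^5 cells/well and held 3 h. They were then stimulated with LPS (1 µg/mL) for 24 h with or without compound. Supernatant nitrite was measured by Griess reaction: equal volumes of supernatant and reagent (0.1% N-(1-naphthyl)ethylenediamine and 1% sulfanilamide in 5% phosphoric acid, 1:1), absorbance at 570 nm. Values were quantified against a sodium nitrite standard curve. Aminoguanidine served as reference. IC50 reported. Viability was checked by MTT.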

The test system of test [2] is RAW264.7. As to the kind of experiment: Antiinflammatory activity against mouse RAW264.7 cells assessed as inhibition of LPS-induced NF-kappaB activation […] assessed after 24 hrs by SEAP reporter gene assay. It is filed as functional, cell-based. In outline: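 RAW264.7 cells stably carrying a plasmid with eight κB elements driving SEAP were seeded at 5 × 10^4 cells/well and held 3 h at 37 °C. Cells then received test compounds at various concentrations together with LPS (1 µg/mL) for 24 h. Supernatant was heated 65 °C for 5 min, then mixed with 2× SEAP buffer (2 M diethanolamine, 1 mM MgCl2, 20 mM L-homoarginine) for 10 min at 37 °C. p-Nitrophenyl phosphate substrate was added, incubated at 37 °C, and A405 read. Dose-response IC50 reported.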

On to `CC(=O)O[C@H]1C[C@@H](C)[C@]23OC(C)(C)[C@H](C[C@H](OC(=O)c4ccccc4)[C@]2(C)[C@H]1OC(C)=O)[C@H]3OC(=O)c1ccccc1` [ORBICULIN A], for which the IC50 in the test with RAW264.7 [1] and in the test on RAW264.7 [2] was over 300 µM throughout. For `CC(=O)O[C@H]1C[C@@H](C)[C@]23OC(C)(C)[C@H](C[C@H](OC(=O)c4ccccc4)[C@]2(C)[C@H]1OC(C)=O)[C@H]3OC(=O)c1ccco1` [ORBICULIN E], the IC50 in the test on RAW264.7 [1] and in the test on RAW264.7 [2] was over 300 µM throughout. On to `CC(=O)O[C@H]1[C@@H](OC(=O)c2ccco2)C[C@@H](C)[C@]23OC(C)(C)[C@H](C[C@H](OC(=O)c4ccccc4)[C@]12C)[C@H]3OC(=O)c1ccco1` [ORBICULIN F], for which the half-maximal inhibitory concentration (IC50) in the test on RAW264.7 [1] and in the test with RAW264.7 [2] was over 300 µM in each case. With `CC1=C(O)C(=O)C=C2C1=CC=C1[C@@]2(C)CC[C@@]2(C)[C@@H]3C[C@](C)(C(=O)O)CC[C@]3(C)CC[C@]12C` [CELASTROL], the figures for the IC50 with RAW264.7 [1] and in the test on RAW264.7 [2] were 0.23 µM and 0.27 µM, respectively. For `CC1(C)CCC[C@@]2(C)C1=C(O)C(=O)c1cc(O)c(O)cc12` [CELAPHANOL A], in that order: 32.6 µM and 18.2 µM. Regarding `CC(=O)O[C@H]1CC[C@@H](C)[C@]23OC(C)(C)[C@H](C[C@H](OC(=O)c4ccco4)[C@]12C)[C@H]3OC(=O)c1ccco1` [ORBICULIN D], the IC50 in the test with RAW264.7 [1] worked out at 43.6 µM; in the test with RAW264.7 [2] it was 36.7 µM. The matching figures for `CC(=O)O[C@@H]1[C@@H]2[C@@H](OC(=O)c3ccco3)[C@]3(OC2(C)C)[C@H](C)CC[C@H](OC(C)=O)[C@@]3(C)[C@H]1OC(=O)c1ccco1` [ORBICULIN H]: 50.4 µM and 33.5 µM. For `CC(=O)O[C@H]1[C@@H](OC(=O)c2ccco2)C[C@@H](C)[C@]23OC(C)(C)[C@H](C[C@H](OC(=O)c4ccco4)[C@]12C)[C@H]3OC(=O)c1ccco1` [ORBICULIN I], in that order: 51.2 µM and 61.5 µM.

For the compound `N=C(N)NN` [PIMAGEDINE], the half-inhibitory concentration (IC50) in the test with RAW264.7 [1] was found to be 16.3 µM.

The values are drawn from ChEMBL document CHEMBL1159311, “Antiinflammatory constituents of Celastrus orbiculatus inhibit the NF-kappaB activation and NO production” (J Nat Prod, 2002).
